Screens (PubChem)
Compounds with a hit are over-represented: about 3.5% of the library has one in this group of screens.
RGS4 block – inhibitors of human RGS4; P49798; HEK293 M3R/RGS4 inducible, Fluo-4 calcium flux; stronger effect = higher value; triggered by carbachol at its EC20; B-score at 10 µM; actives 0.45% (n = 310,000); AID 463165;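 active = B-score, a plate-corrected calcium signal, over three deviations above library mean, with baseline fluorescence within five deviations of library mean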;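 also: RGS4 expression induced by doxycycline in cells with stable M3 receptor; B-score is computed from the integrated fluorescence ratio over baseline after carbachol; higher B-score means a larger calcium signal and so more RGS4 inhibition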
RGS4 act – potentiators or activators of RGS4. HEK293 M3R/inducible RGS4, carbachol calcium flux Fluo4; stronger effect = lower value. B-score at 10 µM. actives 0.92% (n = 310,000). AID 463111;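 active = B-score of the integrated calcium signal more than 4 SD below the library mean, with starting fluorescence not abnormally high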;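 also: negative B-score means reduced calcium response which marks RGS4 activation or potentiation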
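System: HEK293 FlpIn-TREx cells, stable M3R, doxycycline-inducible RGS4. Timing: overnight RGS4 induction, 30 min dye load 37 °C, 20 min compound RT. Also added: carbachol, ECmax concentration. Measured by: Fluo4 fluorescence kinetic imaging of calcium. Evaluation: integrated calcium ratio converted to B score.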
MrgX1 antagonist – human MrgX1 receptor antagonism, primary screen | actives 1.3% (n = 310,000) | B-score at 10 µM | MRGX1-HEK293 calcium flux, Fluo-4, BAM8-22 antagonism; stronger effect = lower value;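 active = calcium-response B-score plate-corrected more than 3 library SD below zero, starting fluorescence within 5 deviations, no agonist response on first addition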;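 also: peak minus trough fluorescence over baseline after final BAM8-22 challenge near maximal dose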
Target sequence (Q96LB2 whole entry, looked up): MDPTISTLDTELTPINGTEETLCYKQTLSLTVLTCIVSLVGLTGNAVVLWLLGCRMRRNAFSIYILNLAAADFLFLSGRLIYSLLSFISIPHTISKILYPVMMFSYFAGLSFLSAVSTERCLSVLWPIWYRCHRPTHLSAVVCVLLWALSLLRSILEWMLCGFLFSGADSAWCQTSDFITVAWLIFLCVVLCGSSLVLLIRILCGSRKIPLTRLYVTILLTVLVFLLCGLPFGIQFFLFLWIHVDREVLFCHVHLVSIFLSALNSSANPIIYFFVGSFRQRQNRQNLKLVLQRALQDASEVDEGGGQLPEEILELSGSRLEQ
MrgX1 ag – activates human MrgX1 receptor signaling; B-score at 10 µM; MrgX1-HEK293 cells, Fluo-4 calcium fluorescence, agonist mode; stronger effect = higher value; actives 0.44% (n = 310,000); Q96LB2; AID 588627;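 active = calcium response B-score plate-corrected fluorescence ratio at least 3 library SD, with starting fluorescence B-score inside 5 SD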
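Material: MrgX1-expressing HEK293 cells / Dosing: compound as first of three additions / Incubation: overnight seeding, then 1 h dark dye loading / Signal: Fluo-4 NW calcium fluorescence / Evaluation: B-scored fluorescence response ratio / Benchmarks: positive and negative control wells on each plate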
MrgX1 PAM – allosterically activates human MrgX1 receptor signaling. MrgX1-HEK293, Fluo-4 calcium flux, FDSS; stronger effect = higher value. AID 588675. actives 0.63% (n = 310,000). B-score at 10 µM;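 active = plate-corrected calcium response at least 3 library SD above typical, normal starting fluorescence, not activating the receptor alone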;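 also: compound read alongside a low EC10 to EC30 dose of BAM8-22 agonist; peak minus trough fluorescence over baseline measured at the second addition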
MrgX1 PAM conf – human MrgX1 positive allosteric modulation, re-confirmation; MrgX1-HEK293, Fluo-4 calcium fluorescence, FDSS; shares compounds with MrgX1 PAM; activation (ratio percentage), % at 10 µM; AID 602413; actives 13% (n = 1,200);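 active = ratio at least 3 SD above the weak peptide control, stable starting fluorescence, no direct agonism earlier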;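 also: compound followed by low BAM8-22 agonist challenge near EC20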
HEK293 Ca flux – MrgX1 antagonist counter-screen hit in parental HEK293 cells; shares compounds with MrgX1 antagonist; Fluo-4 calcium fluorescence, FDSS; fluorescence ratio F(max-min)/F0 at 10 µM; actives 2% (n = 4,000);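 active = duplicate-averaged calcium fluorescence ratio at least three times the standard deviation of buffer wells, a nonspecific response in parental cells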
HEK293 Ca counter – activity in parental HEK293 cells without MrgX1; actives 0.4% (n = 4,000); shares compounds with MrgX1 antagonist; fluorescence ratio F(max-min)/F0 at 10 µM; parental HEK293 calcium flux, Fluo-4 fluorescence ratio; stronger effect = higher value;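 active = calcium fluorescence ratio, averaged over duplicates, at least 3 SD of the buffer-well ratio, meaning a nonspecific response in receptor-free cells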;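 also: untransfected parental HEK293 lacking MrgX1 used as counterscreen for MrgX1 allosteric activators; fluorescence change taken during the second addition on a kinetic imager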
HEK293 Ca cntr2 – activity in parental HEK293 cells lacking MrgX1 receptor; actives 8.7% (n = 4,000); shares compounds with MrgX1 antagonist; fluorescence ratio F(max-min)/F0 at 10 µM; AID 624115; Fluo-4 calcium fluorescence (FDSS); stronger effect = higher value;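 active = calcium fluorescence ratio at least three times the spread of buffer wells, meaning a non-specific response in parental cells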
Starred values were filed as active, the others as inactive; i = inactive; . = no result shown.

SMILES | RGS4 block | RGS4 act | MrgX1 antagonist | MrgX1 ag | MrgX1 PAM | MrgX1 PAM conf | HEK293 Ca flux | HEK293 Ca counter | HEK293 Ca cntr2
Cc1cc(C)n(/N=C/c2cc(Cl)cc(Cl)c2O)c(=O)c1 | i | i | i | i | 21* | i | 0.43* | i | 77*
CC(=O)N1c2ccc(S(=O)(=O)N(C)Cc3ccccc3)cc2CC1C (configuration not stated) | i | i | i | i | 7.2* | i | i | i | i
Cn1c(CC(=O)Nc2ccccc2)cc2ccccc21 | i | i | i | i | i | . | . | . | .
COc1ccc(Nc2cccc3ccccc23)cc1 | i | i | i | i | 21* | i | i | i | i
COc1nc(N)nc(NC23CC4CC(CC(C4)C2)C3)n1 | i | i | i | i | 15* | 22%* | i | i | i
COc1ccc2[nH]cc(CCNC(=O)Nc3ccccc3C)c2c1 | i | i | i | i | i | . | . | . | .
CCOC(=O)C1CCCN(C(=O)c2ccc([N+](=O)[O-])c(C)c2)C1 (configuration not stated) | i | i | i | i | i | . | . | . | .
C#CCOCCOCCOCCNc1nc(N2CCN(C(=O)CCCCCCCCCCNC(=O)[C@H](CCCCN)n3cc(C)nn3)CC2)nc(N2CCN(C(=O)CCCCCCCCCCNC(=O)[C@@H]([C@H](C)O)n3cc(C)nn3)CC2)n1 | . | . | i | i | i | . | . | . | .
COC(=O)c1ccc(COc2ccccc2/C=N/NS(=O)(=O)c2ccc(C)cc2)cc1 | i | i | i | i | i | . | . | . | .
Cc1cc(S(=O)(=O)N2CCOCC2)c(C)s1 | i | i | i | i | i | . | . | . | .
O=C(NCCNC(=O)c1ccc(-c2ccc(Cl)c(Cl)c2)o1)c1cnccn1 | i | i | i | i | 7.2* | i | i | i | i
Cc1ccsc1C(=O)OCC(=O)N1CCc2ccccc2C1 | i | i | i | i | 8.9* | i | i | i | i
COc1ccc(C(O)c2nccc3cc(OC)c(OC)cc23)cc1OC (configuration not stated) | i | i | i | i | 9.5* | i | i | i | i
NCc1ccccc1 | . | . | i | i | 13* | i | i | i | i
Cc1ccc(C(=O)COC(=O)c2cn(-c3ccccc3)nc2-c2ccccc2)cc1[N+](=O)[O-] | i | i | i | i | i | . | . | . | .
CC1CCCC(C)N1C(=O)COC(=O)Cc1ccc(Cl)cc1 (configuration not stated) | i | i | i | i | i | . | . | . | .
CC(C)OCCCNC(=O)C1CC(=O)N(CCc2ccc(F)cc2)C1 (configuration not stated) | i | i | i | i | i | . | . | . | .
c1ccc2cc(OCCOCCOc3ccc4ccccc4c3)ccc2c1 | i | i | i | i | 13* | i | i | i | i
O=S(=O)(Nc1nc2ccccc2s1)c1ccc(Br)s1 | i | i | i | i | 7.2* | i | i | i | i
O=C(CSc1n[nH]c(-c2ccncc2)n1)Nc1ccccc1C(F)(F)F | i | i | i | i | i | . | . | . | .
CCOC(=O)C1(CCOc2ccccc2)CCN(Cc2cccc(OC)c2OC)CC1 | i | i | i | i | i | . | . | . | .
CN1CCN(c2ccc([N+](=O)[O-])c(-n3nc(-c4ccccc4)c4ccccc4c3=O)c2)CC1 | i | i | i | i | i | . | . | . | .
CC(C)c1c(C(=O)N/N=C/c2ccc(C(F)(F)F)cc2)nnn1-c1nonc1N | i | i | i | i | i | . | . | . | .
N=c1sccn1CC(=O)N1N=C(c2ccc(Cl)cc2)CC1c1ccco1 (configuration not stated) | i | i | i | i | 21* | i | i | i | i
